STEP block – STEP phosphatase inhibitors, primary screen, biochemical, fluorescence intensity, uHTS; Tyrosine-protein phosphatase non-receptor type 5 (Homo sapiens), P54829; recombinant STEP, OMFP fluorogenic substrate; inhibition, % at 20 µM; hit rate 0.25% among 360,000;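 active means inhibition at 20 µM, scaled per plate between control wells, above about 37%, limit read from the data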;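 further: 0% = DMSO with enzyme and substrate and 100% = substrate only without enzyme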
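material = STEP tyrosine phosphatase | reagent = fluorogenic phosphatase substrate OMFP at 25 µM final | doses = single compound dose of 20 µM, 1% DMSO final | schedule = 20 min reaction, room temperature, in the dark | measured by = fluorescence, 480/540 nm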
Scp1 inh – Scp-1 phosphatase inhibitors, primary screen, biochemical, colorimetric, uHTS | Recombinant Scp1, phosphopeptide, malachite green phosphate absorbance | inhibition, % at 20 µM | Carboxy-terminal domain RNA polymerase II polypeptide A small phosphatase 1 (Homo … | hit rate 0.88% among 340,000;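 active means inhibition above about 50% at 20 µM, limit read from the data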;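 further: plate controls were DMSO wells with enzyme for no effect and wells lacking enzyme for full effect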
Target sequence (Q9GZU7 76-261 limits assumed): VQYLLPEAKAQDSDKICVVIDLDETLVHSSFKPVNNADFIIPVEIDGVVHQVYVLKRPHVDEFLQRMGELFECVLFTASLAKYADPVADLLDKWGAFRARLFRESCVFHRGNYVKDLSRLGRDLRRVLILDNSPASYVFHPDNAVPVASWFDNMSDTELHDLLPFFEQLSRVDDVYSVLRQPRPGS
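Test system – truncated SCP-1 phosphatase (76-261aa) · Reagent – Phosphorylated 17-residue peptide substrate · Incubation – 45 min room-temperature reaction, 5 min colour, 30 min stabiliser · Detection – colorimetric phosphate reagent with accelerator and stabiliser, absorbance at 630 nm · Measure – % inhibition at 20 µM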
DNMT1 inh – human DNMT1 methyltransferase inhibitors, primary screen, biochemical, molecular beacon, fluorescence, HinP1I cleavage, uHTS. DNA (cytosine-5)-methyltransferase 1 (Homo sapiens), P26358. inhibition (reported as % activation of signal), % at 10 µM. hit rate 0.83% among 360,000; in the data active means inhibition above about 50%
SUMO1-SIM PPI – modulators of SUMO1 protein-protein interactions, primary screen, biochemical, uHTS | SUMO1 binding to a labelled peptide, TR-FRET, 1 h | inhibition, % at 20 µM | hit rate 0.33% among 360,000 | AID 602429, 2012; in the data active means inhibition above about 37%
Target sequence (P63165 whole entry, looked up): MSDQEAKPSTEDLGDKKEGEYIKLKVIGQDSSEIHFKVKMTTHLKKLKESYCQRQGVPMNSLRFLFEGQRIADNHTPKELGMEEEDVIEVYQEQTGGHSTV
LMPTP block – LMPTP phosphatase inhibitors, primary screen, biochemical, fluorescence intensity, uHTS | Low molecular weight phosphotyrosine protein phosphatase (Homo sapiens), P24666 | recombinant LMPTP-A, OMFP fluorogenic substrate | hit rate 0.22% among 360,000 | inhibition, % at 20 µM;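 active means compounds that cut the enzyme signal by at least half of the control window in the single-dose screen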;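 further: plate controls were DMSO wells with enzyme plus substrate for no effect and substrate without enzyme for full effect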
Target sequence (P24666 whole entry, looked up): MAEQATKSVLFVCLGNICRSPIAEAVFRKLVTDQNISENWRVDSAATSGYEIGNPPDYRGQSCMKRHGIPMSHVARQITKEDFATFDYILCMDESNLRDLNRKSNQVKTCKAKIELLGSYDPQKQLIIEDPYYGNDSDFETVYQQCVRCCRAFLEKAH
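Material: LMPTP-A; amount: 0.625 nM enzyme; doses: single 20 µM dose; times: reaction 50 min, room temperature, dark; technique: fluorescence intensity of OMFP turnover product; benchmarks: no-enzyme and uninhibited controls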
Beacon interf DR – spectral interference with molecular beacon fluorescence, dose response, artefact control for DNMT1 inhibitor project, biochemical, fluorescent molecular beacon; shares compounds with DNMT1 inh; spectral interference counter-screen; IC50, µM; 200 tested, under 10 active; call rule not given here
DNMT1 inh conf – DNMT1 methyltransferase inhibitor retest, confirmation, biochemical, molecular beacon, fluorescence, single concentration; shares compounds with DNMT1 inh; DNMT1 molecular beacon HinP1I cleavage; inhibition, % at 10 µM; hit rate 8% among 2,300;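 active means average inhibition of at least 30% in the single-concentration confirmation test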
Beacon interf – counter-screen for DNMT1 inhibitors: spectral interference. DNMT1 molecular beacon spectral interference counterscreen, fluorescence 485/520. AID 602387. shares compounds with DNMT1 inh. activation (fluorescence interference), % at 10 µM. hit rate 1% among 2,300;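 active means activation of at least 30% at 10 µM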;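 further: DNMT1 catalytic domain with a HinP1I cleavage step and a FAM/dabcyl DNA beacon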
The depositor's hits bear a star; / = no result shown. The list is not random: actives were taken first. Their share in the collection is about 1.7%.

SMILES	STEP block	Scp1 inh	DNMT1 inh	SUMO1-SIM PPI	LMPTP block	DNMT1 inh conf	Beacon interf	others
S=C(Nc1ccc(Cl)cc1)Nc1ccc2c(c1)OCCO2	-1.8	1.1	72.1*	13.2	0.5	2.2	3.0
O=c1[nH]c(=O)c2nc3c4ccccc4c4ccccc4c3nc2[nH]1	0.4	26.2	78.6*	83.8*	12.8	4.1	-0.8
COc1ccc(C(CNC(=O)COc2ccccc2C#N)N2CCOCC2)cc1 (stereo unspecified)	-0.9	-5.9	103.7*	-2.7	0.6	5.5	8.4
CCn1cc(C(=O)NCC(C)C)c(=O)c2cc(F)c(N3CCN(C(=O)c4ccco4)CC3)cc21	-1.7	1.8	-0.1	9.0	1.1	/	/
O=C(Cn1cc(COc2ccc(Br)cc2[N+](=O)[O-])nn1)c1ccc(O)cc1	0.4	-1.9	50.9*	-10.8	1.2	8.0	-2.8
CC1(C(=O)NS(=O)(=O)C2CC2)CCCN(C(=O)C2(c3ccc(Cl)cc3)CCCC2)C1 (stereo unspecified)	1.8	/	-1.4	2.0	-1.1	/	/
CC1(OC(=O)C2CCCC2)C(=O)C=C2C=C(c3ccsc3)N(Cc3ccco3)C=C2C1=O (stereo unspecified)	1.4	7.1	62.1*	-3.3	5.3	-1.4	-0.6
N#Cc1ccc(C(=O)N2CCC3CC2c2cc(-c4ccc(F)cc4)ccc23)cc1 (stereo unspecified)	2.2	-16.6	4.5	0.3	2.0	/	/
Cc1ccc(-c2nnn(CC(=O)NCC3CC3)n2)o1	0.9	-6.0	-0.2	1.6	-0.8	/	/
COc1ccc(S(=O)(=O)N2CCOCC2)cc1NC(=O)c1cc(C)oc1C	-0.6	-7.2	64.5*	-0.3	0.0	3.7	-0.6
O=C(Nc1ccc(O)c2c(=O)cc(-c3cccc(Cl)c3)oc12)c1ccccc1Cl	4.8	-8.1	53.5*	0.3	1.4	1.8	-2.5
COCCn1c(C)cc(C(=O)COC(=O)c2cccc(O)c2)c1C	0.7	-9.0	-3.9	3.7	-0.9	/	/
CCn1c(CC(=O)Nc2ccccc2F)nnc1SCC(=O)N1CCN(c2ccccc2)CC1	0.5	-6.4	76.9*	-2.1	-1.4	1.3	1.2
Cc1cc(C)cc(OCC(=O)N/N=C/c2ccco2)c1	-2.0	-10.4	-1.4	-7.9	0.2	/	/
CCCCNC(=O)C1CC(=O)N(CCc2ccccc2)C1 (stereo unspecified)	3.5	-6.8	0.3	0.8	-1.7	/	/
C=CCn1c(N)c(C(=O)OCCC)c2nc3ccccc3nc21	2.7	-7.4	59.7*	15.6	13.8	-1.1	-2.3
O=C(COC(=O)C1CCN(c2ccc(C(F)(F)F)cn2)CC1)c1ccccc1	0.2	-4.8	2.3	5.7	2.3	/	/
S=c1[nH]nc(-c2ccncc2)n1/N=C/c1cn(-c2ccccc2)nc1-c1ccccc1	-1.0	3.5	-1.8	2.6	1.5	/	/
Cc1ccc(S(=O)(=O)c2c(N)n(CCCO)c3nc4ccccc4nc23)cc1	-3.7	-0.4	69.8*	44.7*	3.7	2.7	4.9
C=CCn1c(SCC(=O)NC2CC2)nc2ccccc2c1=O	-1.3	-5.7	0.6	0.9	-0.8	/	/
O=C(Nc1nnc(-c2cccs2)o1)C1CC1	-0.8	-6.0	3.8	-2.4	-2.0	/	/
Cc1ccc2cc3c(N)c4c(C)ccc(C)c4nc3nc2c1	-7.0	-6.7	72.2*	-13.0	5.2	25.0	-8.3	Beacon interf DR=>99
Cc1cc(N2CCN(C)CC2)nc(-c2ccccc2O)n1	0.2	-10.6	-0.4	5.4	-0.4	/	/
COC(=O)CNC(=O)CCc1nnc(C2(c3ccc(Cl)cc3)CCC2)o1	-0.9	0.9	58.2*	10.0	-1.1	1.7	-1.2
NC(=O)c1cc(-c2ccccc2)nc(N2CCOCC2)n1	-1.5	-4.6	4.7	2.5	-0.1	/	/
SMILES	STEP block	Scp1 inh	DNMT1 inh	SUMO1-SIM PPI	LMPTP block	DNMT1 inh conf	Beacon interf	others
CSc1ncccc1C(=O)N1CCN(S(=O)(=O)c2ccc(C)cc2)CC1	-1.6	-2.3	0.9	0.7	-1.1	/	/
COc1cc2ccc(CC(N)=O)cc2cc1OC	-1.3	/	51.8*	7.8	21.7	-1.2	-1.2
O=C(/C=C/c1ccco1)NC(=S)Nc1ccc(O)c(-c2nc3ccccc3s2)c1	4.6	-5.3	67.3*	9.0	4.7	1.7	-0.5
CC(=O)NCCNc1nc(NCc2ccccc2)nc2ccsc12	-3.9	/	1.4	2.8	28.6	/	/
Cn1c(CC(=O)NNC(=O)c2ccccc2[N+](=O)[O-])nc2ccccc21	-1.3	-2.2	6.4	-18.5	-1.1	/	/
O=C(CN1C(=O)NC(Cc2c[nH]c3ccccc23)C1=O)NCCc1ccccc1 (stereo unspecified)	0.5	-12.3	1.6	-5.1	-2.0	/	/
CC(=O)c1ccc(NC(=O)c2ccc(CNc3c(N4CCOCC4)c(=O)c3=O)cc2)cc1	-0.4	-4.1	6.6	-0.1	1.0	/	/
C[C@@H]1CN([C@@H](C)CO)C(=O)CCCn2nncc2CO[C@H]1CN(C)Cc1cccnc1	-4.6	/	2.4	2.6	-4.6	/	/
Oc1cc(O)c(CN2CCOCC2)cc1CN1CCOCC1	-3.5	0.0	1.8	5.3	-0.6	/	/
CC(=O)c1cccc(NC(=O)Cn2nc(-c3ccccc3Cl)ccc2=O)c1	-0.1	-3.0	-0.7	0.1	0.6	/	/
O=C(Cc1ccc([N+](=O)[O-])cc1)NCC1CCCO1 (stereo unspecified)	-1.9	-7.1	-3.1	-10.4	0.2	/	/
CCNC(=O)N(C)c1c(CC)nc2ccc(C(=O)N3CCN(S(=O)(=O)CC)CC3)cn12	-1.6	/	52.8*	-5.1	-2.5	6.6	4.1
Cc1ccccc1/C=N/Nc1ccnc2cc(Cl)ccc12	16.4	5.4	69.8*	26.3	4.8	2.8	-2.1
COc1ccc(/C=C/C(=O)NC(=S)Nc2ccc(S(=O)(=O)N=C(N)N)cc2)cc1OC	0.6	3.6	61.0*	1.2	4.9	1.0	-4.3
O=C(c1ccc2[nH]c3c(c2c1)CCCC3)N1CCN(c2ccc(F)cc2)CC1	1.5	-1.7	59.4*	1.0	1.8	1.4	5.6
